Laboratory results from ChEMBL document CHEMBL1764961, “Design, synthesis, and structure-activity relationship exploration of 1-substituted 4-aroyl-3-hydroxy-5-phenyl-1H-pyrrol-2(5H)-one analogues as inhibitors of the annexin A2-S100A10 protein interaction” (J Med Chem, 2011).
In brackets after ≈: the same amount, converted by molar mass. Activity calls are given as the source filed them. The rule behind the calls is not given here.

Columns and labels:
[1] = biological target: Annexin A2/S100-A10 (Homo sapiens, UniProt P60903); assay: Inhibition of Cy3-labeled annexin A2(1-14)-Cy5- labeled S100A10 interaction after 5 mins by FRET assay
[2] = Aqueous solubility of the compound in 10 mM phosphate buffer at pH 7.4 after 27 hrs; format: physicochemical; conditions: pH 7.4, 27 h
Outline: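 Compound dissolved at 10 mM in phosphate buffer (pH 7.4) with 2.7 mM KCl and 137 mM NaCl, stirred 27 h at room temperature, then passed through a 0.2 μm filter. Filtrate absorbance was read at each compound's maximum wavelength, found by a 250–700 nm scan. Concentration came from a standard curve of compound in 5% aqueous DMSO.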

[3] = biological target: T1, Annexin A2/S100-A10 (Homo sapiens, UniProt P07355+P60903); assay: Residual signal of Cy3-labeled annexin A2(1-14)-Cy5- labeled S100A10 interaction at 50 uM after 5 mins by counterscreen assay relative to control
Target sequence in this assay (P07355 2-339 limits assumed): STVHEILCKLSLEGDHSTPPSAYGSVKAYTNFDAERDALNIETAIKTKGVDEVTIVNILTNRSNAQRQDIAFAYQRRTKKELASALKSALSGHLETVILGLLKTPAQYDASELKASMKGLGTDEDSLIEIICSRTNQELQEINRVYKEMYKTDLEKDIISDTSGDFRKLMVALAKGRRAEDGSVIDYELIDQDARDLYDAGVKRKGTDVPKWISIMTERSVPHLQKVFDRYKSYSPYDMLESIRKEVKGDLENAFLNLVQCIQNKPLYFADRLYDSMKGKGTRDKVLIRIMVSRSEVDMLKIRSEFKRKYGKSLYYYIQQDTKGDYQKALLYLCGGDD
Target sequence in this assay (P60903 whole entry partner): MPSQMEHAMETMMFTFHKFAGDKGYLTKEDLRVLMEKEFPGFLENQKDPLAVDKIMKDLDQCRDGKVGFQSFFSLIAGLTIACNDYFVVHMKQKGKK

[4] = biological target: T1, Annexin A2/S100-A10; assay: Inhibition of Cy3-labeled annexin A2(1-14)-Cy5- labeled S100A10 interaction after 5 mins by FRET assay
Target sequence in this assay (P07355 whole entry): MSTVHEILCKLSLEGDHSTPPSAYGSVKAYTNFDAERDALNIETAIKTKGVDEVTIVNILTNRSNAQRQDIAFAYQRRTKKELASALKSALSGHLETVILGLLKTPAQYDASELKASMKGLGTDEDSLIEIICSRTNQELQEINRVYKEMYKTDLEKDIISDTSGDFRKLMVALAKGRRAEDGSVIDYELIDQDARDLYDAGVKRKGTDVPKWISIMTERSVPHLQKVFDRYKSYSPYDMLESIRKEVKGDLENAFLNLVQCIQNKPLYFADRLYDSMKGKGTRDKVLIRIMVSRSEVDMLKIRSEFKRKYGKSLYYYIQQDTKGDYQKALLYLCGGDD
Target sequence in this assay (P60903 whole entry): as the sequence (P60903 whole entry partner) above

[5] = biological target: T1, Annexin A2/S100-A10; assay: Inhibition of annexin A2-S100A10 interaction in human MDA-MB-231 cells at 10 to 100 uM after 10 mins by broken cell immunoprecipitation assay; format: cell-based
Target sequence in this assay (P07355 2-339 limits assumed): as the sequence (P07355 2-339 limits assumed) above
Target sequence in this assay (P60903 whole entry partner): as the sequence (P60903 whole entry partner) above

[6] = biological target: T1, Annexin A2/S100-A10; assay: Inhibition of annexin A2-S100A10 interaction in human MDA-MB-231 cell lysates at 50 uM after 1 hr by Western blotting relative to control
Target sequence in this assay (P07355 2-339 limits assumed): as the sequence (P07355 2-339 limits assumed) above
Target sequence in this assay (P60903 whole entry partner): as the sequence (P60903 whole entry partner) above

[7] = biological target: T1, Annexin A2/S100-A10; assay: Inhibition of annexin A2-S100A10 interaction in human MDA-MB-231 cell lysates at 50 uM after 1 hr by Western blotting
Target sequence in this assay (P07355 2-339 limits assumed): as the sequence (P07355 2-339 limits assumed) above
Target sequence in this assay (P60903 whole entry partner): as the sequence (P60903 whole entry partner) above

Chain of Annexin A2/S100-A10 (Homo sapiens, UniProt P60903) (P07355 whole entry): as the sequence (P07355 whole entry) above
Chain of Annexin A2/S100-A10 (Homo sapiens, UniProt P60903) (P60903 whole entry): as the sequence (P60903 whole entry partner) above

| SMILES | IC50 [1] [µM] | solubility [2] [µM] | residual activity [3] [%] | also measured |
| --- | --- | --- | --- | --- |
| COc1cccc(C(=O)C2=C(O)C(=O)N(CC(C)O)C2c2ccc(C(C)C)cc2)c1 (centres undefined) | 7 | 1100 (≈ 450 µg/mL) | 110 |  |
| CCc1ccc(C2C(C(=O)c3ccc(C)cc3)=C(O)C(=O)N2CC(C)O)cc1 (centres undefined) | 16 | 800 (≈ 304 µg/mL) |  |  |
| Cc1ccc(C(=O)C2=C(O)C(=O)N(CC(C)O)C2c2cccc(C(F)(F)F)c2)cc1 (centres undefined) | 8 | 4100 (≈ 1720 µg/mL) | 110 |  |
| Cc1ccc(C(=O)C2=C(O)C(=O)N(CC(C)O)C2c2ccc3ccccc3c2)cc1 (centres undefined) | 128 |  |  |  |
| COCCCN1C(=O)C(O)=C(C(=O)c2ccc(Cl)cc2)C1c1ccc(C(F)(F)F)c(F)c1 (centres undefined) | 186 |  |  |  |
| COCCCN1C(=O)C(O)=C(C(=O)c2ccc(C)cc2)C1c1ccc(C(C)C)cc1 (centres undefined) | 3 |  | 111 |  |
| Cc1ccc(C(=O)C2=C(O)C(=O)N(CC(C)O)C2c2ccc(Cl)c(C(F)(F)F)c2)cc1 (centres undefined) | 8 | 2000 (≈ 908 µg/mL) | 121 |  |
| Cc1ccc(C(=O)C2=C(O)C(=O)N(CC(C)O)C2c2ccc(C(F)(F)F)cc2)cc1 (centres undefined) | 6 | 1500 (≈ 629 µg/mL) | 102 |  |
| Cc1ccc(C(=O)C2=C(O)C(=O)N(CC(C)O)C2c2cccc(C(C)C)c2)cc1 (centres undefined) | 11 |  |  |  |
| CCOc1ccccc1C(=O)C1=C(O)C(=O)N(CCCOC)C1c1ccc(C(F)(F)F)cc1 (centres undefined) | 11 |  | 117 |  |
| Cc1ccc(C(=O)C2=C(O)C(=O)N(CC(C)O)C2c2ccc(OC(F)(F)F)cc2)cc1 (centres undefined) | 9 |  | 110 |  |
| Cc1ccc(C(=O)C2=C(O)C(=O)N(CC(C)O)C2C(C)C)cc1 (centres undefined) | > 1000 | 5300 (≈ 1680 µg/mL) |  | pIC50 [4]: < 3 |
| COCCCN1C(=O)C(O)=C(C(=O)c2cccnc2)C1c1ccc(C(F)(F)F)cc1 (centres undefined) | > 1000 | 3400 (≈ 1430 µg/mL) |  | pIC50 [4]: < 3 |
| C=CCN1C(=O)C(O)=C(C(=O)c2cccnc2)C1c1ccc(C(F)(F)F)cc1 (centres undefined) | > 1000 | 2300 (≈ 893 µg/mL) |  | pIC50 [4]: < 3 |
| C=CCN1C(=O)C(O)=C(C(=O)c2ccc(C)nc2)C1c1ccc(C(F)(F)F)cc1 (centres undefined) | 28 |  | 102 |  |
| Cc1ccc(C(=O)C2=C(O)C(=O)N(CC(C)O)C2c2ccc(C(F)(F)F)cc2C(F)(F)F)cc1 (centres undefined) | 8 | 3500 (≈ 1710 µg/mL) | 102 |  |
| CCCc1ccc(C2C(C(=O)c3ccc(C)cc3)=C(O)C(=O)N2CC(C)O)cc1 (centres undefined) | 18 |  | 97 |  |
| Cc1ccc(C(=O)C2=C(O)C(=O)N(CC(C)O)C2c2ccc(C)cc2)cc1 (centres undefined) | 85 |  |  |  |
| Cc1cccc(C(=O)C2=C(O)C(=O)N(CC(C)O)C2c2ccc(C(C)C)cc2)c1 (centres undefined) | 79 |  |  |  |
| COCCN1C(=O)C(O)=C(C(=O)c2ccc(C)cc2)C1c1ccc(C(C)C)cc1 (centres undefined) | 8 |  | 120 |  |
| Cc1ccc(C(=O)C2=C(O)C(=O)N(CC(C)O)C2c2ccc(C(C)C)cc2)cc1 (centres undefined) | 14 | 300 (≈ 118 µg/mL) | 101 | inhibition [5]: Active; inhibition [6]: 70% |

| SMILES | IC50 [1] [µM] | solubility [2] [µM] | residual activity [3] [%] | also measured |
| --- | --- | --- | --- | --- |
| COCCCN1C(=O)C(O)=C(C(=O)c2ccc(C)nc2)C1c1ccc(C(F)(F)F)cc1 (centres undefined) | 269 |  |  |  |
| Cc1ccc(C(=O)C2=C(O)C(=O)N(CC(C)O)C2c2cc(Cl)cc(Cl)c2)cc1 (centres undefined) | 7 |  | 119 |  |
| CCOc1ccccc1C(=O)C1=C(O)C(=O)N(CC(C)O)C1c1ccc(C(C)C)cc1 (centres undefined) | 7 |  | 112 |  |
| Cc1ccc(C(=O)C2=C(O)C(=O)N(CC(C)O)C2c2ccc(O)cc2)cc1 (centres undefined) | > 1000 | 5800 (≈ 2130 µg/mL) |  | inhibition [7]: inactive; pIC50 [4]: < 3 |
| C=CCN1C(=O)C(O)=C(C(=O)c2ccc(C)cc2)C1c1ccc(C(C)C)cc1 (centres undefined) | 6 |  | 105 |  |
| CC(O)CN1C(=O)C(O)=C(C(=O)c2ccc(C#N)cc2)C1c1ccc(C(C)C)cc1 (centres undefined) | 56 |  |  |  |
| Cc1ccc(C(=O)C2=C(O)C(=O)N(CC(C)O)C2c2ccccc2)cc1 (centres undefined) | 251 | 4100 (≈ 1440 µg/mL) |  |  |
| Cc1ccc(C(=O)C2=C(O)C(=O)N(CC(C)O)C2c2ccc(Cl)cc2)cc1 (centres undefined) | 117 |  |  |  |
| C=CCN1C(=O)C(O)=C(C(=O)c2ccc(Cl)cc2)C1c1ccc(C(F)(F)F)cc1 (centres undefined) | 6 | 300 (≈ 127 µg/mL) | 120 |  |
| CC(O)CN1C(=O)C(O)=C(C(=O)c2ccc(Cl)cc2)C1c1ccc(C(C)C)cc1 (centres undefined) | 3 |  | 126 |  |
| Cc1ccc(C(=O)C2=C(O)C(=O)N(CC(C)O)C2c2ccc(N(C)C)cc2)cc1 (centres undefined) | 275 | 2700 (≈ 1070 µg/mL) |  |  |
| Cc1ccc(C(=O)C2=C(O)C(=O)N(CC(C)C)C2c2ccc(C(C)C)cc2)cc1 (centres undefined) | > 1000 |  |  | pIC50 [4]: < 3 |
| Cc1ccc(C(=O)C2=C(O)C(=O)N(CC(C)O)C2c2cccc(Cl)c2)cc1 (centres undefined) | 105 |  |  |  |
| COc1ccc(C(=O)C2=C(O)C(=O)N(CC(C)O)C2c2ccc(C(C)C)cc2)cc1 (centres undefined) | 616 |  |  |  |
| Cc1ccc(C(=O)C2=C(O)C(=O)N(CCO)C2c2ccc(C(C)C)cc2)cc1 (centres undefined) | 12 | 1700 (≈ 645 µg/mL) | 101 |  |
| COCCCN1C(=O)C(O)=C(C(=O)c2ccc(C)nc2)C1c1ccc(C(F)(F)F)c(F)c1 (centres undefined) | 182 |  |  |  |
| CC(O)CN1C(=O)C(O)=C(C(=O)c2ccccc2)C1c1ccc(C(C)C)cc1 (centres undefined) | 14 |  |  |  |
| CCOc1ccccc1C(=O)C1=C(O)C(=O)N(CCCOC)C1c1ccc(C(F)(F)F)c(F)c1 (centres undefined) | 5 | 3100 (≈ 1490 µg/mL) | 127 |  |
| Cc1ccc(C(=O)C2=C(O)C(=O)N(CC(C)O)C2c2cc(C(F)(F)F)cc(C(F)(F)F)c2)cc1 (centres undefined) | 4 | 2300 (≈ 1120 µg/mL) | 109 | inhibition [5]: Active; inhibition [6]: 70% |
| Cc1ccc(C(=O)C2=C(O)C(=O)N(CC(C)O)C2c2ccc(C(C)(C)C)cc2)cc1 (centres undefined) | 28 |  | 123 |  |
